The text below walks through data of ChEMBL document CHEMBL3407438, “Discovery of potent, orally bioavailable, small-molecule inhibitors of WNT signaling from a cell-based pathway screen” (J Med Chem, 2015).

A short description of data set [1]: Thermodynamic aqueous solubility of the compound in phosphate buffer at pH 7.4. The format is physicochemical. In a few lines:
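Kinetic and thermodynamic aqueous solubilities were measured in phosphate buffer at pH 7.4.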

The target in a further data set is Cytochrome P450 2C9 (Homo sapiens, UniProt P11712). Description: Inhibition of CYP2C9 (unknown origin). Format: ADME. The conditions noted are these: human.
Chain of Cytochrome P450 2C9 (P11712 whole entry): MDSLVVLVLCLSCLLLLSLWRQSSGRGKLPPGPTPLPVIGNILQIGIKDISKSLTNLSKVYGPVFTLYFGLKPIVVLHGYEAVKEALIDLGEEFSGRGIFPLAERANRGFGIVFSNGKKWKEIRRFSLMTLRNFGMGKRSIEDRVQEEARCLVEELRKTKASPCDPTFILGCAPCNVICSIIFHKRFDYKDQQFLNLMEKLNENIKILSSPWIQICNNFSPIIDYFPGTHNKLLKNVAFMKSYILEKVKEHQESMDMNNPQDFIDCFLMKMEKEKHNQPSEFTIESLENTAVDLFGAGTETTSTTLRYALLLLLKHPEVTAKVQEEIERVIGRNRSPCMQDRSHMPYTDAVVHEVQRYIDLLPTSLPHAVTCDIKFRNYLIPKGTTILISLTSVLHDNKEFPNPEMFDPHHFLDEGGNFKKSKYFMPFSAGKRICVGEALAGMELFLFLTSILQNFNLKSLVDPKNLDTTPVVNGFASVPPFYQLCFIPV
A short description of data set [2]: Volume of distribution at steady state in Wistar rat at 0.2 mg/kg, iv. Format: ADME, organism-based. Further details: dose 0.2 mg/kg, route intravenous. The settings on record: in vivo, read-out: Vdss. In a few lines:
(§1)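 Male Wistar rats (n = 6) received cassette dosing, either iv bolus at 0.2 mg/kg or oral gavage at 0.5 mg/kg per compound, in DMSO/PEG 200/water. Plasma levels were measured by UPLC–MS/MS.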

In data set [3] the target is T1, Poly [ADP-ribose] polymerase tankyrase-2 (Homo sapiens, UniProt Q9H2K2).
T1 sequence (Q9H2K2 whole entry): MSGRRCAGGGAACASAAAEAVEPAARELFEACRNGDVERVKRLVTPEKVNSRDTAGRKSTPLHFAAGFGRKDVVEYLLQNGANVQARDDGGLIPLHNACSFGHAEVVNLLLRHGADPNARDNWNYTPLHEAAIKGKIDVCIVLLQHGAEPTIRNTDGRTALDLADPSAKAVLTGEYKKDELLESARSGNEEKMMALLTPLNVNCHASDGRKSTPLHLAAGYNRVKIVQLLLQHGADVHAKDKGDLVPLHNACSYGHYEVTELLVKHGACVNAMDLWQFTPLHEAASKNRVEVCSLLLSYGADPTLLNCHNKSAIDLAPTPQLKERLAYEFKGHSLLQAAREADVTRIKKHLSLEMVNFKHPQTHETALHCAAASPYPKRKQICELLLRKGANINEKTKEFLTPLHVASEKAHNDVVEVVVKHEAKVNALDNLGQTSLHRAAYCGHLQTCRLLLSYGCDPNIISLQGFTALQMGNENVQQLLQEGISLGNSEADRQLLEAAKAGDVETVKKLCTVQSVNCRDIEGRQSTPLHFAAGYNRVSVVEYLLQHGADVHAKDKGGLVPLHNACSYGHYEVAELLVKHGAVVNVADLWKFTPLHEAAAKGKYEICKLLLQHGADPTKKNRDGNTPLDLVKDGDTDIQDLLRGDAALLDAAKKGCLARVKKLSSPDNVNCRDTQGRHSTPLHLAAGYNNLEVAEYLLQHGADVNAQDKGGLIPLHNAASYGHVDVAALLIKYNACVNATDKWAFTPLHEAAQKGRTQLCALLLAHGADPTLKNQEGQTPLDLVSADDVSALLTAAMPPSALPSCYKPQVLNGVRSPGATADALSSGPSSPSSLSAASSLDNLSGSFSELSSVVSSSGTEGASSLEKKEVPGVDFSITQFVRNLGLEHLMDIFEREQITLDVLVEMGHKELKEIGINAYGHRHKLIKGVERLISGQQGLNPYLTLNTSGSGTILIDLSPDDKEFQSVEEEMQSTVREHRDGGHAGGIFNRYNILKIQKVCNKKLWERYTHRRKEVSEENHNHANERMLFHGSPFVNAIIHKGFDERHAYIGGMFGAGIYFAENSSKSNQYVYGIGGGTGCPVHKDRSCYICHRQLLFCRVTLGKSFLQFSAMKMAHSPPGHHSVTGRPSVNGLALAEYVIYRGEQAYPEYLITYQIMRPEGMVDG
The data set can be described thus: Inhibition of GST-tagged TNKS2 (873 to 1166 aa) (unknown origin) after 90 mins by HTRF assay. For orientation: TR-FRET usually uses a lanthanide donor and a delayed reading to cut background.

A further data set addresses T2, Cytochrome P450 2C8 (Homo sapiens, UniProt P10632).
T2 sequence (P10632 whole entry): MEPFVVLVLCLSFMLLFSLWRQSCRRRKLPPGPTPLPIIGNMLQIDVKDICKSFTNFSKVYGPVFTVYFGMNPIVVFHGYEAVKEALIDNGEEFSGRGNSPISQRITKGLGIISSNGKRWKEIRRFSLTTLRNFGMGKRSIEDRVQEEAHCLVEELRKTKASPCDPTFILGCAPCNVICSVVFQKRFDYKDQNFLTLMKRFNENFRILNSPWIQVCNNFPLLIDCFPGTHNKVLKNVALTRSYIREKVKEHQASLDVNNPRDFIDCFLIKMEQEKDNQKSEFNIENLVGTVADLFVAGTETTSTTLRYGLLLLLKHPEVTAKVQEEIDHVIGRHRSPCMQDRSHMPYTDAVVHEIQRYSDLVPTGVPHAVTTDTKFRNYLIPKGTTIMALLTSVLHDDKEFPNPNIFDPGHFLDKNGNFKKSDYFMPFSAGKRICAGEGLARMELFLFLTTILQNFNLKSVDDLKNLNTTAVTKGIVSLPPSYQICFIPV
Description: Inhibition of CYP2C8 (unknown origin). Format: ADME.

A short description of data set [4]: AUC in NMRI mouse at 0.2 mg/kg, iv. The format is ADME, organism-based. On the set-up: dose 0.2 mg/kg, route intravenous. The conditions noted are these: plasma. In a few lines:
(§2)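 Female NMRI mice (n = 5) given a single iv bolus (0.2 mg/kg per compound) or oral gavage (0.5 mg/kg per compound) as a cassette, in DMSO/PEG 200/water. Serial retro-orbital blood was drawn under isoflurane from 3 animals per route at 0.1 (iv), 0.25 (po), 0.5, 1, 2, 4 and 6 h. Plasma was quantified by LC–MS/MS.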

The nature of data set [5]: Tmax in NMRI mouse at 0.2 mg/kg, iv. The format is ADME, organism-based. On the set-up: dose 0.2 mg/kg, route intravenous. The settings on record: in vivo. Summed up:
as §2

The subject of a further data set is COLO 205. The data set can be described thus: Effect on TCF1 level in human COLO205-F1756 clone 4 cells harboring APC mutant and TCF/LEF responsive element at 350 nM by immunoblotting. The format is functional, cell-based. (In general: In western blotting, separated proteins are transferred to a membrane and probed.)
A short description of data set [6]: Antitumor activity against human COLO205-F1756 clone 4 cells harboring APC mutant xenografted in CrTac:NCr-Foxn1nu mouse assessed as reduction in flux normalized to tumor weight at 70 mg/kg, po bid for 9 days relative to control. Format: functional, COLO 205. On the set-up: scale not given: the % may be the effect or the level left. Summed up:
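Female athymic nude mice were implanted sc in the flank with 3 million COLO205-F1756 clone 4 cells. At about 100 mm3, groups of n = 8 were gavaged at 70 mg/kg bid or with vehicle (10% DMSO, 5% Tween 20 in saline). Luminescent flux was imaged after sc D-luciferin 2 and 6 h post final dose, then tumours were excised and weighed. Mann–Whitney U test.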

A short description of data set [7]: Tmax in Wistar rat at 0.5 mg/kg, po. Format: ADME, organism-based. Further details: dose 0.5 mg/kg, route oral. The conditions noted are these: in vivo. Summed up:
as §1

The test system of a further data set is Plasma. The data set can be described thus: Drug uptake in plasma of human COLO205-F1756 clone 4 cells harboring APC mutant xenografted CrTac:NCr-Foxn1nu mouse at 70 mg/kg, po bid for 9 days measured after 2 to 6 hrs. Format: ADME, organism-based, COLO 205. On the set-up: dose 70 mg/kg, route oral. The conditions noted are these: in vivo. In a few lines: (§3)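 In COLO205-F1756 clone 4 xenograft-bearing nude mice dosed orally at 70 mg/kg bid, cardiac blood and tumours were taken 2 and 6 h after the final dose. Tumours were homogenized in 3 v/w PBS, methanol-extracted with internal standard, and total levels were measured by UPLC–MS/MS (MRM, positive ion).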
(In general: A xenograft is tissue or cells of one species grown in another, often human tumour cells in immunodeficient mice.)

Data set [8] in a line: AUC in Wistar rat at 0.5 mg/kg, po. Format: ADME, organism-based. Further details: dose 0.5 mg/kg, route oral. The settings on record: plasma. Summed up:
as §1

The nature of the next data set: in vivo. The settings on record: Wistar, rat, iv, 0.2 mg/kg.
Data set [9] can be described thus: Drug uptake in tumor of human COLO205-F1756 clone 4 cells harboring APC mutant xenografted CrTac:NCr-Foxn1nu mouse at 70 mg/kg, po bid for 9 days measured after 2 to 6 hrs. The conditions noted are these: in vivo. Further details: dose 70 mg/kg, route oral. The format is ADME, organism-based, COLO 205. Summed up:
as §3

The nature of data set [10]: Clearance in Wistar rat at 0.2 mg/kg, iv. On the set-up: dose 0.2 mg/kg, route intravenous. The settings on record: in vivo. Format: ADME, organism-based. Summed up:
as §1

Active and inactive are the calls of the source. The rule behind the calls is not given here.

Regarding `Cn1cc(-c2ccc(-c3cncc(Cl)c3N3CCC4(CCNC4=O)CC3)cc2)cn1`, in data set [1], the Therm_solubility was determined as 6 µg/mL. Moreover, the “inhibition (INH)” value on Cytochrome P450 2C9 and against Cytochrome P450 2C8 was “Not Active” throughout. Besides, the Vd in data set [2] came out at 1.8 L/kg. Moreover, the IC50 (as a rule, the concentration needed to halve the response being measured) in data set [3] is 15 µM. For the same molecule, the AUC (as a rule, concentration integrated over time) came to 107 ng·h/mL in data set [4] and 288 ng·h/mL in data set [8]. Moreover, the Tmax (usually the time at which the peak concentration occurs) in data set [5] was 6 min; in [7], 15 min. For the same molecule, the outcome in the data set with COLO 205 was inactive. Also, the Activity in [6] worked out at 80%. The Drug uptake result (with Plasma; in [9]) was “Active” throughout. In the data set “in vivo”, the half-life (in general, how long it takes for the measured level to halve) is 58.2 min. The clearance (as a rule, the volume of plasma or blood freed of the substance per unit of time) in [10] is 26 mL/min/kg.
